# Screening results: PubChem, Sanford-Burnham Center for Chemical Genomics
# Only a sample is shown.
# Apaf-1 act – activators of human Apaf-1 apoptosome, primary screen, biochemical, DEVD-Rh110 fluorescence, uHTS; Apoptotic protease-activating factor 1 (Homo sapiens), O14727; Apaf-1 apoptosome caspase-3 activation; stronger effect = lower value; activity change, negative = activation, % at 20 µM; 330,000 compounds, 0.31% hits;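 active means activity change at or below -40% at 20 µM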
#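 System: Reconstituted apoptosome of Apaf-1, cytochrome c, caspase-9, procaspase-3 | Reagent: dATP, cytochrome c, and (Z-DEVD)2-Rh110 caspase-3 substrate | Times: 30 min compound preincubation and 50 min reaction, both room temperature | Detection: Caspase-3-released Rh110 fluorescence, 540 nm emission, 480 nm excitation | Measure: Caspase-3 activity via Apaf-1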
# Rh110 interf act – Rh110 fluorescence interference by putative Apaf-1 activators, confirmation, artefact control for Apaf-1 activator project, biochemical, 20 µM; shares compounds with Apaf-1 act; AID 504616, 2011; fluorescence interference (activity change), % at 20 µM, hits read low; 980 tested, under 10 active; quenched caspase reaction, Ex480/Em540;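 active means mean activity change at or below -40% when tested at 20 µM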
# Apaf-1 act conf2 – Apaf-1 activators, single-dose retest, confirmation, biochemical, fluorescence, DEVD-Rh110, 20 µM; shares compounds with Apaf-1 act; activity change, negative = activation, % at 20 µM; reconstituted apoptosome caspase-3 activity; stronger effect = lower value; 980 compounds, 5% hits;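 active means mean activity change at or below -40%, meaning activation of 40% or more, at 20 µM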
# Fluor interf act – fluorescence interference of Apaf-1 activator hits, dose response, artefact control for Apaf-1 activator project. shares compounds with Apaf-1 act. fluorescence interference counterscreen, Apaf-1 activator assay. EC50, µM. 55 tested, under 10 active; call rule not given here
# A number is an active result; . = inactive; / = not tested or not shown.
SMILES,Apaf-1 act,Rh110 interf act,Apaf-1 act conf2,others
CC(=O)c1c(O)cc(C)n(Cc2ccccc2)c1=O,-71,.,.,
NC1(C#Cc2ccc3c(=O)c4ccccc4sc3c2)CCCCC1,.,/,/,
CC(C(O)c1ccc(O)cc1)N1CCC(Cc2ccccc2)CC1 (stereo unspecified),.,/,/,
CCCCNC(=O)C(C1CCCCC1)N(CCN(C)C)C(=O)CCCN1C(=O)NC(c2ccc(-c3ccccc3)cc2)C(C(=O)OCc2ccccc2)=C1C (stereo unspecified),.,/,/,
COc1ccc2ccccc2c1C1CC(=O)N2CN(C)CSC2=C1C#N (stereo unspecified),.,/,/,
CC(=O)N=Cc1c(C)c(C#N)c(=O)n(C)c1O,.,/,/,
O=C(Oc1ccc[nH]c1=O)c1cc([N+](=O)[O-])cc([N+](=O)[O-])c1,.,/,/,
COc1ccccc1-c1ccc(=O)n(CC(=O)NCC2CCCO2)n1 (stereo unspecified),-50,.,.,
O=C1C(=O)c2ccc(-c3ccccc3)cc2-c2ccccc21,.,/,/,
C=CCn1c(COc2cccc(C)c2)nnc1SC(C)C(=O)NC1CC1 (stereo unspecified),.,/,/,
CCOc1cc(CNc2ccc3cn[nH]c3c2)ccc1OC,.,/,/,
CCOc1ccc2nc3cc(NCc4ccc(OC)cc4)ccc3c(N)c2c1,.,/,/,
Cc1nc(Nc2cnc(/C=C/c3cc(C(=O)Nc4cccc(C(F)(F)F)c4)ccc3C)cn2)cc(N2CCNCC2)n1,.,/,/,
O=C(NCc1nnc(SCC(=O)N2CCCCCC2)o1)c1ccccc1F,-251,.,.,
CCc1ccc(S(=O)(=O)/N=C2\C=C(NS(=O)(=O)c3ccccc3)C(=O)c3ccccc32)cc1,.,/,/,
COc1cccc(Cn2c(N)c(C#N)c3nc4ccccc4nc32)c1OC,.,/,/,
COC/C=C/C1=CC2=CC(=O)C(C)(OC(=O)c3cnc4ccccc4n3)C(=O)C2=CN1CC(C)C (stereo unspecified),.,/,/,
Cc1ccc(-c2nnc(CSc3nnc(COc4cccc5ccccc45)n3-c3ccccc3)o2)cc1,.,/,/,
COc1ccccc1-c1oc2ccccc2c1C#CC1(N)CCCCC1,.,/,/,
CCN1CCN(Cc2ccc(NC(=O)c3cc(NC(=O)c4cncc(-c5cccs5)c4)cc(OC)c3)cc2C(F)(F)F)CC1,.,/,/,
Cc1cccc(N(C(=O)Cn2nnc3ccccc32)C(C(=O)NCc2ccco2)c2ccncc2)c1 (stereo unspecified),-47,.,.,
CC(=O)[C@@]1(O)CCC2C3C=CC4=CC(=O)CC[C@]4(C)C3CC[C@@]21C (stereo partly specified),-287,.,.,
COc1ccccc1/C=C1/C(=O)N(c2ccccc2)N=C1C,.,/,/,
CCCCc1ccc(Nc2nc(CCC)cc(=O)[nH]2)cc1,.,/,/,
COc1ccc(SC[C@H](C)CN2CC[C@H](NC(=O)OCc3ccccc3)CCC2=O)cc1,.,/,/,
SMILES,Apaf-1 act,Rh110 interf act,Apaf-1 act conf2,others
C/C(=N\NC(=O)Cn1ccc(C(F)(F)F)n1)c1ccc2c(c1)OCO2,-134,.,.,
Cc1ccc(-n2nc3ccc(N)cc3n2)cc1Cl,.,/,/,
C/C(=C\c1ccccc1)C1Nc2cccc3cccc(c23)N1,.,/,/,
COc1ccc(C(=O)CN2C(=O)c3ccccc3C2=O)cc1,-165,.,.,
COc1cc(O)c(NC(C)=O)c2nonc12,.,/,/,
N#CCCn1cc(C(CC(=O)c2ccc(Br)cc2)C(=O)O)c2ccccc21 (stereo unspecified),-67.4,.,-48.4,Fluor interf act=.
CCn1c(SCC(=O)c2ccc(F)cc2)nnc1-c1ccoc1C,-223,.,.,
CNC[C@H]1Oc2ccc(NC(=O)Nc3ccc(OC)cc3)cc2C(=O)N([C@@H](C)CO)C[C@H]1C,.,/,/,
N=c1n(CC(=O)c2ccc(Br)cc2)c2ccccc2n1Cc1ccccc1,.,/,/,
O=C(Nc1ccncc1NC(=O)c1cccc([N+](=O)[O-])c1)c1cccc([N+](=O)[O-])c1,-40.3,.,.,
Oc1ccccc1/C=N/Nc1cc(N2CCCC2)nc(N2CCCC2)n1,.,/,/,
O=C(NCCCO)Nc1ccc2nc(-c3ccco3)c(-c3ccco3)nc2c1,.,/,/,
CC(=O)c1cc(F)c(N2CCN(CCC#N)CC2)cc1C,-456,.,.,
Cc1ccc(/C=N/NC(=O)C(C)NC(=O)c2ccccc2)cc1 (stereo unspecified),.,/,/,
COc1ccc2c(c1)Cc1sc(NC(=O)c3cccnc3)nc1-2,.,/,/,
